According to ChEMBL document CHEMBL4840305, “Structure-guided design and development of novel N-phenylpyrimidin-2-amine derivatives as potential c-Met inhibitors” (Eur J Med Chem, 2021):

Key:
[1] = test system: PANC-1; test: cells; conditions: Homo sapiens
[2] = test system: PC-3; test: cells; conditions: Homo sapiens
[3] = test system: HepG2; test: cells; conditions: Homo sapiens
[4] = test system: CAKI-1; test: cells; conditions: Homo sapiens
[5] = test system: HCT-116; test: cells; conditions: Homo sapiens
[6] = molecular target: Hepatocyte growth factor receptor (Homo sapiens, UniProt P08581); test: Inhibition of c-MET kinase (unknown origin) using poly(Glu:Tyr)(4:1) as substrate by ELISA
Chain of Hepatocyte growth factor receptor (P08581 whole entry): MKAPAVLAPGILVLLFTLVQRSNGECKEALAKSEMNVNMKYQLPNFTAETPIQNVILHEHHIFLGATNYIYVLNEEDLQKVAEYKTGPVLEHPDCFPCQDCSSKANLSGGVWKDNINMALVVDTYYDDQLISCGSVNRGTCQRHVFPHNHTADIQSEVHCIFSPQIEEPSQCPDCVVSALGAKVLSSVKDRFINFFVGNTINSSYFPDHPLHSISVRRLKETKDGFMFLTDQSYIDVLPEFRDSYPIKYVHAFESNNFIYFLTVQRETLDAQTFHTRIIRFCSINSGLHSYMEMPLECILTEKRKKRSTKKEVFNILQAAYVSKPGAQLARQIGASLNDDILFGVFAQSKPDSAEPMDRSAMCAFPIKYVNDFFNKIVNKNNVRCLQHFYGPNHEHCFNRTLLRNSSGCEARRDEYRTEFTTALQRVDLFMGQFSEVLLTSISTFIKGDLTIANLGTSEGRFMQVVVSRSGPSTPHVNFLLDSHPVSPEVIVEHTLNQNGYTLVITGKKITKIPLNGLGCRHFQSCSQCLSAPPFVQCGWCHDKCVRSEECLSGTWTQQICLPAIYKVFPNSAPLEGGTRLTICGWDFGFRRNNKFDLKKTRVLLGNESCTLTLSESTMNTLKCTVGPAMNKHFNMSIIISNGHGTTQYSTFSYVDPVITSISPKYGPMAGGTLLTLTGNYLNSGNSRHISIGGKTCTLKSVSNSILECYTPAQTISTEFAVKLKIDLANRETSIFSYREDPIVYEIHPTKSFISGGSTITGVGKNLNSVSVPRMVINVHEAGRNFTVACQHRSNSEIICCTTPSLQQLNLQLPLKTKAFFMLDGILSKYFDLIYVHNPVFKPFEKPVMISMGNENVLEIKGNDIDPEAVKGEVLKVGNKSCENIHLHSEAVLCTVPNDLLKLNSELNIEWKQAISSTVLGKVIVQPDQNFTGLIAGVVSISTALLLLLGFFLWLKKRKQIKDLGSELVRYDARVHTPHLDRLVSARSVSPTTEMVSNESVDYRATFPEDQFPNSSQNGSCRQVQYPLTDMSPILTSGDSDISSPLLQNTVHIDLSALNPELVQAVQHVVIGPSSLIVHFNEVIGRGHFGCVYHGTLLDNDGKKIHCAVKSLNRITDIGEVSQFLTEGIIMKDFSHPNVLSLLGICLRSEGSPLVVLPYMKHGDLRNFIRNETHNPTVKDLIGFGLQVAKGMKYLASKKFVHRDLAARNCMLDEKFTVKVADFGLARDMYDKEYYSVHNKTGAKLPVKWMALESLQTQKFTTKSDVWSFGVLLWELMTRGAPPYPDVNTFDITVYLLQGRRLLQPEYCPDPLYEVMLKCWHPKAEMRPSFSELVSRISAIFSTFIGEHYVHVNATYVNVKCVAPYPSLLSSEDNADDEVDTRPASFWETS

[7] = Acute toxicity in ICR mouse assessed as animal survival at 1200 mg/kg, po measured on day 14 (reference value: 100%); type: organism-based; conditions: in vivo, time 14 day
[8] = Cmax in Sprague-Dawley rat at 4 mg/kg, iv by LC-MS/MS analysis; type: ADME, organism-based; parameters: route intravenous, dose 4 mg/kg; conditions: in vivo
Procedure, shortened: (§1)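 Male SD rats were used. Compound concentrations in plasma were measured by LC/MS/MS. The oral arm was dosed at 20 mg/kg.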

[9] = molecular target: Voltage-gated inwardly rectifying potassium channel KCNH2 (Homo sapiens, UniProt Q12809); test: Inhibition of human ERG
Chain of Voltage-gated inwardly rectifying potassium channel KCNH2 (Q12809 whole entry): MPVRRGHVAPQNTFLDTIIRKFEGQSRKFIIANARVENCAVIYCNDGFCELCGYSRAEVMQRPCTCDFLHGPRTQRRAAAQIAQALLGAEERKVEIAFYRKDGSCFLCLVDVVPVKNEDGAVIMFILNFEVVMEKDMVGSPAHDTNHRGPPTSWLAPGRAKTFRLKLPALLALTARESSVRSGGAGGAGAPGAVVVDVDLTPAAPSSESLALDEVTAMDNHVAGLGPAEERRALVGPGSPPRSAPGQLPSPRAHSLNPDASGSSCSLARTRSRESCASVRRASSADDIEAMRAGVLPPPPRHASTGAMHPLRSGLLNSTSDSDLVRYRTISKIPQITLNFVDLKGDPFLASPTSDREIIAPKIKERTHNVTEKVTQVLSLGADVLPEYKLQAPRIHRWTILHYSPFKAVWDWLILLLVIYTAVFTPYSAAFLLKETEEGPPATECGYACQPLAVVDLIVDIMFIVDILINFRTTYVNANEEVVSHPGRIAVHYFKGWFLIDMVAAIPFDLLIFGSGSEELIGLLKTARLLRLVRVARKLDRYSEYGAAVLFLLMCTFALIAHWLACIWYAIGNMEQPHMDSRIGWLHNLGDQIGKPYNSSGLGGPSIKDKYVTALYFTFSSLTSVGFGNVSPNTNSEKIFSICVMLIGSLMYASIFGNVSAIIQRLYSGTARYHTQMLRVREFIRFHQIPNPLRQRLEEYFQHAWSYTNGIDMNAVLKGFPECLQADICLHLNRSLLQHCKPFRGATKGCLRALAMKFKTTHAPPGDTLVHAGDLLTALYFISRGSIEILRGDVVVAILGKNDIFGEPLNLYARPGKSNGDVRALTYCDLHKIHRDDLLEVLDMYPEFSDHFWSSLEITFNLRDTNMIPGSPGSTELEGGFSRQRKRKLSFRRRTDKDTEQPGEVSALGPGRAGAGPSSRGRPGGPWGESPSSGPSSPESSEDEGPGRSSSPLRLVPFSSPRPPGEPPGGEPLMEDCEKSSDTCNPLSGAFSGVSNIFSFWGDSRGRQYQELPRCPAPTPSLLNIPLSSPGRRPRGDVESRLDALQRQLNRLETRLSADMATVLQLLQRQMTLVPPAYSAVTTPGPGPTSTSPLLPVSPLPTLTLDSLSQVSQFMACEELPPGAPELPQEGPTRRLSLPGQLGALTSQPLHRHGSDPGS

[10] = Acute toxicity in ICR mouse assessed as abnormalities in liver at 600 to 1200 mg/kg, po administered as single dose and measured on day 14; type: organism-based; conditions: in vivo, 336 h, dose 600-1200 mg/kg, time 14 day
[11] = Acute toxicity in ICR mouse assessed as animal survival at 1500 mg/kg, po measured on day 14 (reference value: 100%); type: organism-based; conditions: in vivo, time 14 day
[12] = Apparent clearance during terminal phase in Sprague-Dawley rat at 4 mg/kg, iv by LC-MS/MS analysis; type: ADME, organism-based; conditions: in vivo
Procedure, shortened: as §1

[13] = Oral bioavailability in Sprague-Dawley rat at 20 mg/kg by LC-MS/MS analysis; type: ADME, organism-based; conditions: in vivo
Procedure, shortened: as §1

[14] = AUC(0 to t) in Sprague-Dawley rat at 20 mg/kg, po by LC-MS/MS analysis; type: ADME, organism-based; parameters: dose 20 mg/kg; conditions: in vivo
[15] = Apparent clearance during terminal phase in Sprague-Dawley rat at 20 mg/kg, po by LC-MS/MS analysis; type: ADME, organism-based; conditions: in vivo, read-out: CLz/F (converted)
Procedure, shortened: as §1

[16] = Acute toxicity in ICR mouse assessed as animal survival at 800 mg/kg, po measured on day 14 (reference value: 100%); type: organism-based; conditions: in vivo, time 14 day
[17] = Acute toxicity in ICR mouse assessed as abnormalities in heart at 600 to 1200 mg/kg, po administered as single dose and measured on day 14; type: organism-based; conditions: in vivo, 336 h, dose 600-1200 mg/kg, time 14 day
[18] = AUC(0 to t) in Sprague-Dawley rat at 4 mg/kg, iv by LC-MS/MS analysis; type: ADME, organism-based; parameters: dose 4 mg/kg; conditions: in vivo
Procedure, shortened: as §1

[19] = Cmax in Sprague-Dawley rat at 20 mg/kg, po by LC-MS/MS analysis; type: ADME, organism-based; parameters: route oral, dose 20 mg/kg; conditions: in vivo
Procedure, shortened: as §1

[20] = Acute toxicity in ICR mouse assessed as abnormalities in kidneys at 600 to 1200 mg/kg, po administered as single dose and measured on day 14; type: organism-based; conditions: in vivo, 336 h, dose 600-1200 mg/kg, time 14 day
[21] = Half life in Sprague-Dawley rat at 20 mg/kg, po by LC-MS/MS analysis; type: ADME, organism-based; conditions: in vivo
Procedure, shortened: as §1

[22] = Acute toxicity in ICR mouse assessed as animal survival at 1000 mg/kg, po measured on day 14 (reference value: 100%); type: organism-based; conditions: in vivo, time 14 day
[23] = Tmax in Sprague-Dawley rat at 20 mg/kg, po by LC-MS/MS analysis; type: ADME, organism-based; conditions: in vivo
Procedure, shortened: as §1

[24] = Half life in Sprague-Dawley rat at 4 mg/kg, iv by LC-MS/MS analysis; type: ADME, organism-based; conditions: in vivo
Procedure, shortened: as §1

[25] = Acute toxicity in ICR mouse assessed as animal survival at 2000 mg/kg, po measured on day 14 (reference value: 100%); type: organism-based; conditions: in vivo, time 14 day
[26] = Acute toxicity in ICR mouse assessed as animal survival at 600 mg/kg, po measured on day 14 (reference value: 100%); type: organism-based; conditions: in vivo, time 14 day

| SMILES | IC50 [1] [µM] | IC50 [2] [µM] | IC50 [3] [µM] | IC50 [4] [µM] | IC50 [5] [µM] | IC50 [6] [µM] | other results |
| --- | --- | --- | --- | --- | --- | --- | --- |
| O=C(Nc1ccc(F)cc1)C1(C(=O)Nc2ccc(Oc3cc(Nc4cccc(N5CCOCC5)c4)ncn3)c(F)c2)CC1 | 5.53 | 4.71 | 5.97 | 2.69 | 7.99 |  |  |
| CN1CCN(c2cccc(Nc3nccc(Oc4ccc(NC(=O)C5(C(=O)Nc6ccc(F)cc6)CC5)cc4)n3)c2)CC1 | 3.16 | 2.25 | 1.73 | 1.63 | 2.02 |  |  |
| COC(=O)c1ccc(Nc2nccc(Oc3ccc(NC(=O)C4(C(=O)Nc5ccc(F)cc5)CC4)cc3)n2)c(OC)c1 |  |  |  |  |  | > 2 |  |
| O=C(Nc1ccc(F)cc1)C1(C(=O)Nc2ccc(Oc3ccnc(Nc4cccc(N5CCOCC5)c4)n3)c(F)c2)CC1 | 3.4 | 2.34 | 2.21 | 2.92 | 3.15 |  |  |
| O=C(Nc1ccc(F)cc1)C1(C(=O)Nc2ccc(Oc3ccnc(Nc4cccc(N5CCOCC5)c4)c3)cc2)CC1 | 4.01 | 3.3 | 4.86 | 2.59 | 4.79 |  |  |
| COC(=O)c1ccc(Nc2nccc(Oc3ccc(NC(=O)C4(C(=O)Nc5ccc(F)cc5)CC4)cc3)n2)nc1 |  |  |  |  |  | > 2 |  |
| CNC(=O)c1cccc(Nc2nccc(Oc3ccc(NC(=O)C4(C(=O)Nc5ccc(F)cc5)CC4)cc3)n2)c1 | 2.85 | 1.93 | 7.01 | 3.31 | 3.56 |  |  |
| O=C(Nc1ccc(F)cc1)c1ccccc1Nc1ccc(Oc2ccnc(Nc3cccc(CN4CCOCC4)c3)n2)cc1 |  |  |  |  |  | > 1 |  |
| O=C(Nc1ccc(F)cc1)c1ccccc1Nc1ccc(Oc2ccnc(Nc3cccc(N4CCOCC4)c3)n2)cc1 |  |  |  |  |  | > 1 |  |
| Cc1c(C(=O)Nc2ccc(Oc3ccnc(Nc4cccc(N5CCOCC5)c4)n3)c(F)c2)c(=O)n(-c2ccccc2)n1C | 2 | 1.8 | 2.1 | 1.88 | 2.34 |  |  |
| Cc1c(C(=O)Nc2ccc(Oc3ccnc(Nc4cccc(N5CCOCC5)c4)n3)cc2)c(=O)n(-c2ccccc2)n1C | 1.01 | 1.34 | 1.34 | 0.53 | 1.37 |  | survival at 336 h [7]: 100%; Cmax [8]: 2470 ng/mL; IC50 [9]: > 40 µM; Activity [10]: Non-Toxic; survival at 336 h [11]: 70%; CLz/F [12]: 6.83 mL/min/kg; bioavailability [13]: 59.3%; AUC(0-t) [14]: 19000 ng·h/mL; CL/F [15]: 11 mL/min/kg; survival at 336 h [16]: 100%; Activity [17]: Non-Toxic; AUC(0-t) [18]: 8220 ng·h/mL; Cmax [19]: 3050 ng/mL; Activity [20]: Non-Toxic; half-life [21]: 9.04 h; survival at 336 h [22]: 100%; Tmax [23]: 6 h; half-life [24]: 8.9 h; survival at 336 h [25]: 0%; survival at 336 h [26]: 100% |
| O=C(Nc1ccc(F)cc1)C1(C(=O)Nc2ccc(Oc3ccnc(Nc4cccc(N5CCOCC5)c4)n3)cc2)CC1 | 6.67 | 2.65 | 3.57 | 3.9 | 4.2 |  |  |
| O=C(Nc1ccc(Oc2ccnc(Nc3cccc(N4CCOCC4)c3)n2)cc1)c1ccccc1Nc1ccc(F)cc1 |  |  |  |  |  | > 1 |  |
| O=C1CCCc2cc(Nc3nccc(Oc4ccc(NC(=O)C5(C(=O)Nc6ccc(F)cc6)CC5)cc4)n3)ccc2N1 | 3.28 | 2.6 | 3.24 | 1.47 | 3.14 |  |  |
| O=C(Nc1ccc(Oc2ccnc(Nc3cccc(CN4CCOCC4)c3)n2)cc1)c1ccccc1Nc1ccc(F)cc1 |  |  |  |  |  | > 1 |  |
| COc1cc(C(=O)NCC2CC2)ccc1Nc1nccc(Oc2ccc(NC(=O)C3(C(=O)Nc4ccc(F)cc4)CC3)cc2)n1 |  |  |  |  |  | > 2 |  |
| COc1cc2nccc(Oc3ccc(NC(=O)C4(C(=O)Nc5ccc(F)cc5)CC4)cc3)c2cc1OC [CABOZANTINIB] |  |  |  |  |  |  | IC50 [9]: > 30 µM |
